Assay [1] has as its target T1, Inhibitor of nuclear factor kappa-B kinase subunit beta (Homo sapiens, UniProt O14920).
T1 sequence (O14920 whole entry): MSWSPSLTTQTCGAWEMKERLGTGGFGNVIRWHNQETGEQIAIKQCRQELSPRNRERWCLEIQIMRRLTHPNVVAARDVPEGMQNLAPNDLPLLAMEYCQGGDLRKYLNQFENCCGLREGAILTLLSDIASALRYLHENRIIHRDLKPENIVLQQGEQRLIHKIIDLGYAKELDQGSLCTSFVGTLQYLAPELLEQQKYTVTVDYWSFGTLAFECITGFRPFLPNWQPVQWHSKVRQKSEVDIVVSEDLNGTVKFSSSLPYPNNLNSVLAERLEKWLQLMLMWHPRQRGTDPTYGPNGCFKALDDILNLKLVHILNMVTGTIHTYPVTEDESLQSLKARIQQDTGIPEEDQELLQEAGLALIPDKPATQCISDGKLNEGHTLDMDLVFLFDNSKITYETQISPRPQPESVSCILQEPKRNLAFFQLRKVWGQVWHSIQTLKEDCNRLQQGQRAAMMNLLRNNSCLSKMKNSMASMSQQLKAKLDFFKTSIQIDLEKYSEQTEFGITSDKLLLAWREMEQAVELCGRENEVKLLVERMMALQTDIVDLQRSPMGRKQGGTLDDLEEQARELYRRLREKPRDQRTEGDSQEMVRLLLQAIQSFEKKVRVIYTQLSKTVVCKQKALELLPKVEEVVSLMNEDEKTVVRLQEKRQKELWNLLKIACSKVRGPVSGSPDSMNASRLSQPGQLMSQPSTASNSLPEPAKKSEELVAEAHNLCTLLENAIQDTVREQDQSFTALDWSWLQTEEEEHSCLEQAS
In words: Inhibition of human IKKbeta using ERLLDDRHDSGLDSMKDEE as substrate after 60 mins in presence of ATP by ADP-Glo kinase assay.

Assay [2] deals with T2, Inhibitor of nuclear factor kappa-B kinase subunit alpha (Homo sapiens, UniProt O15111).
T2 sequence (O15111 whole entry): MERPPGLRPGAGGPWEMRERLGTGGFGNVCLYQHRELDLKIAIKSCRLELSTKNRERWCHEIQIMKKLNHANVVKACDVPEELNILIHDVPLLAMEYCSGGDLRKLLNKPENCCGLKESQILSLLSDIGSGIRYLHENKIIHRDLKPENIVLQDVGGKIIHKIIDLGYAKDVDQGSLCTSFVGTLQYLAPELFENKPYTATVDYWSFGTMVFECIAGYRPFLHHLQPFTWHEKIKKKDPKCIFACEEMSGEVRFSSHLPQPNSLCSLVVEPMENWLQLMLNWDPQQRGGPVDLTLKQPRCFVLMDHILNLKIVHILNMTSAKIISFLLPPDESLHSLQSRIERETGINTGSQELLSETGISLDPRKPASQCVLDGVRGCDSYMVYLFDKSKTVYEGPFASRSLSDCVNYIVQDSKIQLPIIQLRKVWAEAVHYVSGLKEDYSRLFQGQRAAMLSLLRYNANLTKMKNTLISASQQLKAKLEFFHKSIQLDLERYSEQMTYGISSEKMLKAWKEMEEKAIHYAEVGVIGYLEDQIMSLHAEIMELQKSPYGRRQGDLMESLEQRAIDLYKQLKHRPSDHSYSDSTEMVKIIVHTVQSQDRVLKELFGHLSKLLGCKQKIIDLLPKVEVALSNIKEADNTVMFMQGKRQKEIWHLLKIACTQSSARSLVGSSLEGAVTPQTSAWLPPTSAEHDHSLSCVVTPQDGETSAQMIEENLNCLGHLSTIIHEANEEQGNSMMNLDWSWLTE
The experiment in a line: Inhibition of human IKKalpha using ERLLDDRHDSGLDSMKDEE as substrate after 60 mins in presence of ATP by ADP-Glo kinase assay.

Assay [3] addresses T3, Inhibitor of nuclear factor kappa-B kinase subunit epsilon (Homo sapiens, UniProt Q14164).
T3 sequence (Q14164 whole entry): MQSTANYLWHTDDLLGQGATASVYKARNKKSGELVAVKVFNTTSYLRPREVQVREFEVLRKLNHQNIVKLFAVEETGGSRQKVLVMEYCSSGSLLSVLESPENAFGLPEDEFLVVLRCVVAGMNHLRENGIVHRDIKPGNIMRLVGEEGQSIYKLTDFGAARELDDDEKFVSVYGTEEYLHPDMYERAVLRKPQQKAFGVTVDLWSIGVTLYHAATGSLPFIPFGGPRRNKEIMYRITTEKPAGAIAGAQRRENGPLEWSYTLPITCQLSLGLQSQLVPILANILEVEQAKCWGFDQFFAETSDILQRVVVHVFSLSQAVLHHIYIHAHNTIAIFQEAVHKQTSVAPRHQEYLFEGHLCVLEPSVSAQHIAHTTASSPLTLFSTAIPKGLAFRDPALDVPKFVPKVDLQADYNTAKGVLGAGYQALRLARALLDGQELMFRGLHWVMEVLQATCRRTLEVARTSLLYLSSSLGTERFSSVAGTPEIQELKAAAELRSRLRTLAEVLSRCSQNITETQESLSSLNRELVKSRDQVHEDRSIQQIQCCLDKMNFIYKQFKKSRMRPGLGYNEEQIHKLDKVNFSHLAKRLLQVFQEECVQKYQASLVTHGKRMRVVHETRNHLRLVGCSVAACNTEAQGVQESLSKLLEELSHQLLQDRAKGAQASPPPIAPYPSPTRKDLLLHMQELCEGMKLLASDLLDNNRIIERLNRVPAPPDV
In words: Inhibition of human IKKepsilon using ERLLDDRHDSGLDSMKDEE as substrate after 60 mins in presence of ATP by ADP-Glo kinase assay.

In assay [4] the target is Mitogen-activated protein kinase kinase kinase 14 (Homo sapiens, UniProt Q99558). In words: Inhibition of human NIK using AKDVDQGSLCTSFVGTLQY as substrate after 60 mins in presence of ATP by ADP-Glo kinase assay.
Chain of Mitogen-activated protein kinase kinase kinase 14 (Q99558 whole entry): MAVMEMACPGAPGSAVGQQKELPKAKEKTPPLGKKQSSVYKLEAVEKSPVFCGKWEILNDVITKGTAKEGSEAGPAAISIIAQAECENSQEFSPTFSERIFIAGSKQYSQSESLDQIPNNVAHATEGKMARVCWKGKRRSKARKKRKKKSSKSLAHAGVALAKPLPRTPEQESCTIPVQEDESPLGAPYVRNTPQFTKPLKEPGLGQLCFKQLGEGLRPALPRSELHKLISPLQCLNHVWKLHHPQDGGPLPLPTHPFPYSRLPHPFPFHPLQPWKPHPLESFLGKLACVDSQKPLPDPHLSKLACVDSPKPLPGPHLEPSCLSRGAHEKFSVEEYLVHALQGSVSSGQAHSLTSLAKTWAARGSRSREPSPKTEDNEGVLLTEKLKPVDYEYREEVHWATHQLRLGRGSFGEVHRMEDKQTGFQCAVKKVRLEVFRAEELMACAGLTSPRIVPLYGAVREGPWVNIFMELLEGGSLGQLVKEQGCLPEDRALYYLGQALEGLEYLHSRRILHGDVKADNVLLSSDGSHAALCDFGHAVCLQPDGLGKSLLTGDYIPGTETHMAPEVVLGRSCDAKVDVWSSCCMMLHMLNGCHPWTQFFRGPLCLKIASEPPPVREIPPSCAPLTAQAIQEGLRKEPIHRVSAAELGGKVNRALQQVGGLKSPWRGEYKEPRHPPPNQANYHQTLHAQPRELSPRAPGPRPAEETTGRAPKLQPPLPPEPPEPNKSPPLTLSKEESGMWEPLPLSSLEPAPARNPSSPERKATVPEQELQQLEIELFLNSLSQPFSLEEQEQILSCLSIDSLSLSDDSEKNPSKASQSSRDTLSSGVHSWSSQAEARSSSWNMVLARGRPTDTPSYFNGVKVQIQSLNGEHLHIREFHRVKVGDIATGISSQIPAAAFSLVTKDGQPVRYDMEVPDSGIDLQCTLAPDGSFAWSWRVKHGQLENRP
Assay [5] deals with T1, Inhibitor of nuclear factor kappa-B kinase subunit beta. The experiment in a line: Inhibition of IKK-beta in human Jurkat cells assessed as reduction in TNFalpha-stimulated IkBalpha degradation preincubated for 60 mins followed by TNFalpha stimulation for 20 mins by immunoblot analysis. It is filed as cell-based.
Assay [6] deals with Jurkat. In words: Inhibition of TNFalpha-activated canonical NF-kB signaling pathway in human Jurkat cells assessed as residual activity at 1 uM after 6 hrs by luciferase reporter gene assay relative to control. It is filed as cell-based. The method in brief:
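Jurkat cells nucleofected with 3 µg of NF-κB-RE firefly luciferase and TK-Renilla plasmids (10:1), then cultured 24 h at 37 °C. Compound added for a further 6 h, with TNFα in the last 20 min. Firefly luminescence normalized to Renilla and expressed as % of DMSO+TNFα control; mean ± SD of three experiments.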

Assay [7] concerns MDA-MB-231. The experiment in a line: Inhibition of constitutively activated canonical NF-kB signaling pathway in human MDA-MB-231 cells assessed as residual activity at 10 uM after 6 hrs by luciferase reporter gene assay relative to control. It is filed as cell-based. The method in brief: (§1)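 MDA-MB-231 cells (constitutive NF-κB) nucleofected with 3 µg of NF-κB-RE firefly luciferase plus TK-Renilla plasmids (10:1), then cultured 24 h. Compound added for a further 6 h or 24 h, without stimulus. Firefly/Renilla ratio expressed as % of DMSO-treated control; mean ± SD of three independent experiments.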

The subject of assay [8] is MDA-MB-231. The experiment in a line: Inhibition of constitutively activated canonical NF-kB signaling pathway in human MDA-MB-231 cells assessed as residual activity at 10 uM after 24 hrs by luciferase reporter gene assay relative to control. It is filed as cell-based. The method, boiled down: as §1
Assay [9] has as its system MDA-MB-231. The experiment in a line: Antiproliferative activity against human MDA-MB-231 cells assessed as DNA content after 72 hrs by Hoechst 33258 staining based fluorescence assay. It is filed as functional, cell-based. As to conditions: MDA-MB-231, 72 h. The method in brief:
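MDA-MB-231 cells (5 x 10³/well) grown in DMEM with 10% FBS and exposed to 0.001 - 200 µM compound or DMSO vehicle for 72 h. Cells were washed with PBS and lysed in 0.02% SDS in SSC buffer for 1 h at 37 °C. Hoechst 33258 (1 µg/mL) was then added and fluorescence read at ex 355/em 460 nm. IC50 taken by nonlinear regression; mean ± SD of three independent experiments.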

In assay [10] the test system is MDA-MB-231. The experiment in a line: Cytotoxicity against human MDA-MB-231 cells after 72 hrs by CellTox green assay. As to conditions: MDA-MB-231, 72 h. It is filed as cell-based. The method, boiled down: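 MDA-MB-231 cells (5×10^3/well) exposed to 0.001 - 100 µM compound or DMSO vehicle for 72 h. Membrane-integrity loss read by CellTox green fluorescence. IC50 taken by nonlinear regression; mean ± SD of three independent experiments.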

One compound from ChEMBL document CHEMBL4261552, “4-Hydroxy-N-[3,5-bis(trifluoromethyl)phenyl]-1,2,5-thiadiazole-3-carboxamide: a novel inhibitor of the canonical NF-κB cascade” (Medchemcomm, 2017) can be followed below.

Where only a bound is given, the exact number is not on record here.

For the compound `O=C(Nc1cc(Cl)cc2c1[nH]c1cnccc12)c1cccnc1`, the concentration for half-maximal inhibition (IC50) in assay [1] is 0.087 µM; in [2], > 100 µM; in assay [3], > 100 µM; in assay [4], > 100 µM; in assay [5], 0.186 µM; in assay [9], 0.9 µM. Moreover, the IC50 in assay [10] is > 100 µM. Besides, the Activity in assay [6] stood at 38.1%; in assay [7], 19.5%; in assay [8], 8.67%.
